In ChEMBL document CHEMBL1158548, “Tetrahydrochromenoimidazoles as potassium-competitive acid blockers (P-CABs): structure-activity relationship of their antisecretory properties and their affinity toward the hERG channel” (J Med Chem, 2010):

Experiments:
[1] = Partition coefficient, log D by HPLC; assay type: physicochemical; conditions: octanol/water
Procedure, shortened: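 logD by reversed-phase HPLC at 37 °C, calibrated with seven reference substances of known logD.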

[2] = Inhibition of H+/K+ ATPase in hog gastric mucosa by malachite green based competitive binding assay; assay type: tissue-based, Sus scrofa
Procedure, shortened: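 Hog gastric mucosa H+/K+-ATPase, isolated enzyme; competitive binding assay run at pH 7.4; pIC50 reported as geometric mean of 4-5 measurements.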

[3] = target: hERG (KCNH2) (Homo sapiens, UniProt Q12809); test: Inhibition of human ERG expressed in CHO-K1 cells at 10 uM by whole-cell patch clamp technique; assay type: cell-based; conditions: CHO-K1 cells that express human ERG
hERG (KCNH2), sequence (Q12809 whole entry): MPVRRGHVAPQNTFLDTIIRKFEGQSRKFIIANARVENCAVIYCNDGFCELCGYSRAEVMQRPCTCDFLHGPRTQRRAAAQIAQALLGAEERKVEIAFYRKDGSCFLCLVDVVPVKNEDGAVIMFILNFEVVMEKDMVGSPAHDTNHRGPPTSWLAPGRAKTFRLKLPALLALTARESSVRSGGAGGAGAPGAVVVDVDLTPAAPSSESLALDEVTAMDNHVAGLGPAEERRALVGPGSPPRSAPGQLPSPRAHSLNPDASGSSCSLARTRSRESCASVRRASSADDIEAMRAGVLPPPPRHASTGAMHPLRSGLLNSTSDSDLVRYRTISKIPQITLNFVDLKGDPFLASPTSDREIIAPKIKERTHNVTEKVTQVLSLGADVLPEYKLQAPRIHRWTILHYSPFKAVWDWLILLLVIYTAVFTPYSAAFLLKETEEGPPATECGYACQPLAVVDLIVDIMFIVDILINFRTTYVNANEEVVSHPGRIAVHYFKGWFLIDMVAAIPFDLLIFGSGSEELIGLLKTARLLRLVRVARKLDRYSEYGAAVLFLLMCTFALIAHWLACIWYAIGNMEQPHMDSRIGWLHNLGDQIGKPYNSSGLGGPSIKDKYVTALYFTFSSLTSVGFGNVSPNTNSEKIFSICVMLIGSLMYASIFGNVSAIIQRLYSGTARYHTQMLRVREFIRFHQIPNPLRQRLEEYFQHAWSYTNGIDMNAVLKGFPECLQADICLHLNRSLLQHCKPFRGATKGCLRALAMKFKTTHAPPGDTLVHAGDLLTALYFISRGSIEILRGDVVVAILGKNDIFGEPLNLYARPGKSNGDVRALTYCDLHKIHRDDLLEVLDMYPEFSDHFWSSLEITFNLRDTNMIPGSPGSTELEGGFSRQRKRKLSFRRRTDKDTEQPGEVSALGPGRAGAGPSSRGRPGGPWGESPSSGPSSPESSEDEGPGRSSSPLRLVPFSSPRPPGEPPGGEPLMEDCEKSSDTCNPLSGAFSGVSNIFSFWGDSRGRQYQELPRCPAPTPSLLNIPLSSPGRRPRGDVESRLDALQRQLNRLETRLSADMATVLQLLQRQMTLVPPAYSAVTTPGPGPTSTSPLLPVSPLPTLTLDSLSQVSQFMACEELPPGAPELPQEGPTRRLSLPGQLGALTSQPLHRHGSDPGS
Procedure, shortened: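 CHO-K1 cells stably transfected with hERG; whole-cell patch clamp recording of tail currents with test compound at 10 μM, three cells per compound; relative block of tail current amplitude given as arithmetic mean.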

[4] = system: Rattus norvegicus; test: Inhibition of pentagastrin-stimulated acid secretion in intraduodenally dosed perfused Sprague-Dawley rat Ghosh Schild model; assay type: functional; conditions: intraduodenal
[5] = Dissociation constant, pKa at pH 2.0 to 11.0 by potentiometric cosolvent titration; assay type: physicochemical
[6] = Octanol/aqueous KCl distribution coefficient, log D at pH 7.4 by potentiometric titration; assay type: physicochemical
Procedure, shortened: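 Octanol/aqueous KCl distribution coefficient from potentiometric titrations across pH 2.0-11.0 at 25 °C.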

[7] = system: Gastric gland; test: Inhibition of acid secretion in New Zealand White rabbit intact gastric glands assessed as [14C]dimethylaminopyridine accumulation by radioactivity; assay type: functional, tissue-based; conditions: Oryctolagus cuniculus
Procedure, shortened: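 Gastric glands isolated intact from New Zealand rabbits; cellular activity read as reduced accumulation of the weak base 14C-dimethylaminopyridine; pIC50 given as geometric mean of 4-5 determinations.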

Row | logD [1] | pIC50 [2] | pKa ([5]; read-out: pKa) | logD [6] | IC50 [7] | pKa [5] | SMILES | inhibition at 10 µM [3] | ED50 [4]
1 | – | 4.3 | – | – | 3160 nM | – | COC1(C)CN(C(=O)c2cc3c(nc(C)n3C)c3c2CC[C@@H](c2ccccc2C)O3)C1 | 20% | 1 µmol/kg
2 | 3.1 | 5.4 | – | – | 794 nM | 5.7 | Cc1ccccc1[C@@H]1CCc2c(C(=O)N3CCCC3)cc3c(nc(C)n3C)c2O1 | 43% | 0.7 µmol/kg
3 | 2.4 | 5 | – | – | 63100 nM | – | Cc1ccccc1[C@@H]1CCc2c(C(=O)N3CC(CO)C3)cc3c(nc(C)n3C)c2O1 | 2% | 1.4 µmol/kg
4 | 3 | 4.9 | – | – | 794 nM | 5.68 | Cc1ccccc1[C@@H]1CCc2c(C(=O)NC3CC3)cc3c(nc(C)n3C)c2O1 | 43% | 0.3 µmol/kg
5 | 2.5 | 4.8 | – | – | 5010 nM | – | Cc1ccccc1[C@@H]1CCc2c(C(N)=O)cc3c(nc(C)n3C)c2O1 | 14% | 2 µmol/kg
6 | 2.4 | 5 | – | – | 39800 nM | – | Cc1ccccc1[C@@H]1CCc2c(C(=O)N3CC(O)C3)cc3c(nc(C)n3C)c2O1 | 11% | 1.2 µmol/kg
7 | 3.3 | 4.7 | – | – | 3980 nM | 5.36 | Cc1ccccc1[C@@H]1CCc2c(C(=O)N3CC(F)(F)C3)cc3c(nc(C)n3C)c2O1 | 28% | 0.3 µmol/kg
8 | 2.8 | 5.5 | – | – | 794 nM | – | Cc1ccccc1[C@@H]1CCc2c(C(=O)N3CCC3)cc3c(nc(C)n3C)c2O1 | 14% | 0.3 µmol/kg
9 | 3 | 4.5 | – | – | 794 nM | – | CCOC1CN(C(=O)c2cc3c(nc(C)n3C)c3c2CC[C@@H](c2ccccc2C)O3)C1 | 70% | 0.4 µmol/kg
10 | 3.3 | 4.9 | – | – | 1260 nM | 5.62 | CCCOC1CN(C(=O)c2cc3c(nc(C)n3C)c3c2CC[C@@H](c2ccccc2C)O3)C1 | 94% | 0.2 µmol/kg
11 | 2.6 | 4.9 | – | – | 2510 nM | – | Cc1nc2c3c(c(C(=O)N4CCC4)cc2n1C)CC[C@@H](c1ccccc1)O3 | 18% | 0.3 µmol/kg
12 | 2.6 | 4.6 | – | – | 10000 nM | – | Cc1ccccc1[C@@H]1CCc2c(C(=O)NC3COC3)cc3c(nc(C)n3C)c2O1 | 49% | 2 µmol/kg
13 | 3 | 5 | – | – | 1000 nM | 5.54 | Cc1ccccc1[C@@H]1CCc2c(C(=O)N3CC(F)C3)cc3c(nc(C)n3C)c2O1 | 28% | 0.3 µmol/kg
14 | 2.8 | 4.8 | – | – | 5010 nM | – | Cc1ccccc1[C@@H]1CCc2c(C(=O)N3CCOCC3)cc3c(nc(C)n3C)c2O1 | 4% | 1 µmol/kg

Further lines, the molecule ahead of its results:

Row | SMILES | logD [1] | pIC50 [2] | pKa ([5]; read-out: pKa) | logD [6] | IC50 [7] | pKa [5] | inhibition at 10 µM [3] | ED50 [4]
15 | Cc1sccc1[C@@H]1CCc2c(C(=O)N(C)C)cc3c(nc(C)n3C)c2O1 | 2.7 | 6.3 | 5.66 | 2.32 | 1000 nM | – | 18% | 0.3 µmol/kg
16 | CNC(=O)c1cc2c(nc(C)n2C)c2c1CC[C@@H](c1ccccc1)O2 | 2.4 | 4.8 | – | – | 6310 nM | – | 26% | 0.5 µmol/kg
17 | Cc1ccccc1[C@@H]1CCc2c(C(=O)N(C)C)cc3c(nc(CO)n3C)c2O1 | 2.5 | – | – | – | 1170 nM | – | 12% | 1 µmol/kg
18 | Cc1nc2c3c(c(C(=O)N(C)C)cc2n1C)CC[C@@H](c1ccc(F)cc1Cl)O3 | 3 | 5.4 | – | – | 794 nM | – | 33% | 0.1 µmol/kg
19 | COCc1cc2c(nc(C)n2C)c2c1CC[C@@H](c1ccccc1C)O2 | 3.4 | 5.1 | – | – | 1000 nM | 6.24 | 34% | 0.5 µmol/kg
20 | COC1CN(C(=O)c2cc3c(nc(C)n3C)c3c2CC[C@@H](c2ccc(Cl)cc2C)O3)C1 | 3.2 | 5.4 | 5.48 | 3.42 | 501 nM | – | 95% | 0.4 µmol/kg
21 | Cc1nc2c3c(c(C(=O)N(C)C)cc2n1C)CC[C@@H](c1cccs1)O3 | 2.4 | 5 | – | – | 50100 nM | – | 9% | 2 µmol/kg
22 | CONC(=O)c1cc2c(nc(C)n2C)c2c1CC[C@@H](c1ccccc1C)O2 | 2.6 | 4.6 | – | – | 10000 nM | – | 13% | 1.8 µmol/kg
23 | CNC(=O)c1cc2c(nc(C)n2C)c2c1CC[C@@H](c1ccc(Cl)cc1)O2 | 2.9 | < 5 | – | – | 2000 nM | – | 68% | 0.3 µmol/kg
24 | Cc1ccccc1[C@@H]1CCc2c(C(=O)NCC3CCCO3)cc3c(nc(C)n3C)c2O1 (some centres undefined) | 3 | 4.3 | – | – | 3160 nM | – | 75% | 1 µmol/kg
25 | CON(C)C(=O)c1cc2c(nc(C)n2C)c2c1CC[C@@H](c1ccccc1C)O2 | 2.9 | 5.4 | – | – | 1260 nM | 5.49 | 13% | 0.15 µmol/kg
26 | Cc1ccccc1[C@@H]1CCc2c(C(=O)N(C)C)cn3c(C)c(C)nc3c2O1 | – | – | 7.15 | – | – | – | – | –
27 | Cc1nc2c3c(c(C(=O)N(C)C)cc2n1C)CC[C@@H](c1ccccc1Cl)O3 | 3 | – | 5.45 | 2.86 | 1580 nM | – | 13% | 0.4 µmol/kg
28 | Cc1ccccc1[C@@H]1CCc2c(C(=O)NC(C)C)cc3c(nc(C)n3C)c2O1 | 3.1 | 4.7 | – | – | 631 nM | – | 30% | 0.45 µmol/kg
29 | Cc1nnc(-c2cc3c(nc(C)n3C)c3c2CC[C@@H](c2ccccc2C)O3)o1 | 3.3 | 4.6 | – | – | 5010 nM | 5.17 | 27% | 0.6 µmol/kg
30 | Cc1nc2c3c(c(C(=O)N4CCC4)cc2n1C)CC[C@@H](c1ccc(Cl)cc1)O3 | 3 | 5.3 | – | – | 1260 nM | – | 84% | 0.16 µmol/kg
31 | Cc1nc2c3c(c(C(=O)N(C)C)cc2n1C)CC[C@@H](c1ccccc1)O3 | 2.5 | 5.3 | – | – | 3160 nM | – | 28% | 0.26 µmol/kg
32 | Cc1ccccc1[C@@H]1CCc2c(C(=O)NCC3CC3)cc3c(nc(C)n3C)c2O1 | 3.3 | 4.7 | – | – | 501 nM | 5.76 | 90% | < 0.3 µmol/kg
33 | COCCNC(=O)c1cc2c(nc(C)n2C)c2c1CC[C@@H](c1ccccc1C)O2 | 2.8 | 4.9 | – | – | 3160 nM | – | 55% | 0.8 µmol/kg
34 | CCNC(=O)c1cc2c(nc(C)n2C)c2c1CC[C@@H](c1ccccc1C)O2 | 2.9 | 4.9 | – | – | 1000 nM | 5.71 | 24% | 0.12 µmol/kg
35 | Cc1cc(F)ccc1[C@@H]1CCc2c(C(=O)N(C)C)cc3c(nc(C)n3C)c2O1 | 2.9 | 5.6 | – | – | 501 nM | – | 19% | < 0.3 µmol/kg
36 | COCCN(C)C(=O)c1cc2c(nc(C)n2C)c2c1CC[C@@H](c1ccccc1C)O2 | 2.9 | 4.9 | – | – | 3160 nM | – | 8% | 1.2 µmol/kg
37 | Cc1ccccc1[C@@H]1CCc2c(C(=O)NCC[S+](C)[O-])cc3c(nc(C)n3C)c2O1 (some centres undefined) | – | 4.6 | – | – | – | – | 6% | 1.4 µmol/kg
38 | COCc1nc2c3c(c(C(=O)N(C)C)cc2n1C)CC[C@@H](c1ccccc1C)O3 | 2.9 | 4.57 | – | – | 45700 nM | – | 7% | 3 µmol/kg
39 | CCCNC(=O)c1cc2c(nc(C)n2C)c2c1CC[C@@H](c1ccccc1C)O2 | 3.2 | 4.7 | – | – | 631 nM | 5.63 | 66% | < 0.3 µmol/kg
40 | CSCCNC(=O)c1cc2c(nc(C)n2C)c2c1CC[C@@H](c1ccccc1C)O2 | 3.2 | 4.8 | – | – | 1260 nM | – | 73% | 1 µmol/kg
41 | Cc1ccccc1[C@@H]1CCc2c(C(=O)NCC3CCCCO3)cc3c(nc(C)n3C)c2O1 (some centres undefined) | 3.3 | < 5 | – | – | 6310 nM | – | 54% | 1.2 µmol/kg
42 | C#CCNC(=O)c1cc2c(nc(C)n2C)c2c1CC[C@@H](c1ccccc1C)O2 | 3.1 | 4.7 | – | – | 2000 nM | 5.58 | 83% | 0.3 µmol/kg
43 | Cc1ccccc1[C@@H]1CCc2c(C(=O)NCC#N)cc3c(nc(C)n3C)c2O1 | 2.9 | 4.7 | – | – | 12600 nM | – | 18% | 3 µmol/kg
